One assay relates to Plasmodium falciparum. Kind of assay: Antimalarial activity against chloroquine/mefloquine-resistant Plasmodium falciparum Dd2 incubated for 72 hrs by SYBR green I-based fluorescence assay. It counts as functional, organism-based. As to conditions: Dd2, 72 h. In outline: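 Parasite growth of P. falciparum Dd2 (chloroquine/mefloquine-resistant) measured after 72 h compound treatment with the SYBR green I-based fluorescence assay; artemisinin run as positive control; IC50 values reported.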

A further assay deals with A2780. Kind of assay: Antiproliferative activity against human A2780 cells assessed as inhibition of cell growth incubated for 2 days by alamar blue assay. The format is cell-based. As to conditions: A2780, 48 h.

As for `CCCCCCCC(O)CCCCCCC/C=C/[C@H](O)C[C@H]1CC=CC(=O)O1` (stereo partly drawn), the half-inhibitory concentration (IC50) in the assay with Plasmodium falciparum was 9 µM; with A2780, greater than 10 µM.

As to `CCCCCC/C=C\CCCCCCC[C@@H](O)C[C@H]1CC=CC(=O)O1`, the IC50 with Plasmodium falciparum worked out at 5.5 µM; in the assay with A2780 it was 8.6 µM.

As for `CCCCCCCC(O)CCCCCCC/C=C/[C@H]1C[C@H]2C[C@H](CC(=O)O2)O1` (stereo partly drawn), the IC50 with Plasmodium falciparum and with A2780 was greater than 10 µM each time.

Turning to `CCCCCC/C=C\CCCCCCC[C@@H]1C[C@H]2C[C@H](CC(=O)O2)O1`, the IC50 in the assay on Plasmodium falciparum and in the assay with A2780 was greater than 10 µM throughout.

With `CCCCCCCCCCCCCCC[C@@H](O)C[C@H](O)C[C@H]1CC=CC(=O)O1`, the values for the IC50 in the assay on Plasmodium falciparum and in the assay on A2780 were 5.8 µM and greater than 10 µM, respectively.

On to `CCCCCCCC/C=C\CCCCCCC[C@H](O)C[C@H]1CC=CC(=O)O1`, for which the values for the IC50 in the assay on Plasmodium falciparum and in the assay on A2780 were 7.4 µM and greater than 10 µM, respectively.

With `CCCCCCCCCCCCC(O)CC1C[C@H]2C[C@H](CC(=O)O2)O1` (stereo partly drawn), the IC50 with Plasmodium falciparum and with A2780 was greater than 10 µM in each case.

As for `CCCCCCCC/C=C\CCCCCC(O)CC1C[C@H]2C[C@H](CC(=O)O2)O1` (stereo partly drawn), the 50% inhibitory concentration (IC50) in the assay with Plasmodium falciparum is 4 µM; in the assay with A2780, greater than 10 µM.

The compound `C[C@@H]1CC[C@H]2[C@@H](C)C(=O)O[C@@H]3O[C@@]4(C)CC[C@@H]1[C@]32OO4` [ARTEMISININ] had an IC50 with Plasmodium falciparum of 0.007 µM.

In the case of `CCCCCCCCCCCCCCC[C@@H](O)C[C@H]1C[C@H]2C[C@H](CC(=O)O2)O1`, the IC50 in the assay on Plasmodium falciparum and in the assay with A2780 was greater than 10 µM in each case.

With `CCCCCCCCCCC/C=C\CCCCCCCC1C[C@H]2C[C@H](CC(=O)O2)O1` (stereo partly drawn), the values for the IC50 with Plasmodium falciparum and in the assay with A2780 were 6 µM and greater than 10 µM, respectively.

`CCCCCCCCCCCCC[C@@H](O)C[C@H]1CC=CC(=O)O1`: the values for the 50% inhibitory concentration (IC50) in the assay with Plasmodium falciparum and in the assay with A2780 were 9.2 µM and greater than 10 µM, respectively.

As usually defined, the IC50 is the midpoint of a concentration-inhibition curve.
